Laboratory results from ChEMBL document CHEMBL1155924, “Achieving multi-isoform PI3K inhibition in a series of substituted 3,4-dihydro-2H-benzo[1,4]oxazines” (Bioorg Med Chem Lett, 2008).
Calls of active or inactive are those of the source. The rule behind the calls is not given here.

Experiments:
[1] = target: T1, Phosphatidylinositol 4,5-bisphosphate 3-kinase catalytic subunit delta isoform (Homo sapiens, UniProt O00329); test: Inhibition of PI3K delta
T1 sequence (O00329 whole entry): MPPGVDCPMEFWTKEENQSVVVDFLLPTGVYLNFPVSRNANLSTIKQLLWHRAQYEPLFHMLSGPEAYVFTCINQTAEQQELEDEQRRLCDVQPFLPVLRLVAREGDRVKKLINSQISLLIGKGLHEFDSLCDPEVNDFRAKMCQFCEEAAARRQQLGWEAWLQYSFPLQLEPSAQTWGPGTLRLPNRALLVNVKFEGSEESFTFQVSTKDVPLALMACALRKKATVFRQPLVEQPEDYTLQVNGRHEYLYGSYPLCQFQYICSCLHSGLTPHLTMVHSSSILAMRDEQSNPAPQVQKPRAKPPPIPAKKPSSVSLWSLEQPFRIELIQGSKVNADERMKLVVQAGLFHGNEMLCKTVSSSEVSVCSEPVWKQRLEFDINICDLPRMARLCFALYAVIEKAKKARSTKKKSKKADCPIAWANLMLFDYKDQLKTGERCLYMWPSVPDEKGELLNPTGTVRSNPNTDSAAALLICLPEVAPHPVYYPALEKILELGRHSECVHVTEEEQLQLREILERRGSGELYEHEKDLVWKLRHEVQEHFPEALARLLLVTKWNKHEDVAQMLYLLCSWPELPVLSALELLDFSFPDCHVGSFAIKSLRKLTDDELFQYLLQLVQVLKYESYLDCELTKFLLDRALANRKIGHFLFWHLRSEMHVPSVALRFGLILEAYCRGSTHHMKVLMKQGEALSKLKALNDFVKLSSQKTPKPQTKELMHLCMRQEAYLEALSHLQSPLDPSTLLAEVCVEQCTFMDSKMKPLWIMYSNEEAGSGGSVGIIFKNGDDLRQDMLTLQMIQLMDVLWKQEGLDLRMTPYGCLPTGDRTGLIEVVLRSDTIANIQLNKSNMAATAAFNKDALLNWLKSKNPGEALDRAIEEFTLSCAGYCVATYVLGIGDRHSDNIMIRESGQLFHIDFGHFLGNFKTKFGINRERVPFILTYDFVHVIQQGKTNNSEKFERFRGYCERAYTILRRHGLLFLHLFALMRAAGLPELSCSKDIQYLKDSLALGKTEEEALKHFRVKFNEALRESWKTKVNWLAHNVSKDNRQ

[2] = target: Phosphatidylinositol 4,5-bisphosphate 3-kinase catalytic subunit gamma isoform (Homo sapiens, UniProt P48736); test: Inhibition of PI3K gamma
[3] = target: Phosphatidylinositol 4,5-bisphosphate 3-kinase catalytic subunit alpha isoform (Homo sapiens, UniProt P42336); test: Inhibition of PI3K alpha
[4] = target: Phosphatidylinositol 4,5-bisphosphate 3-kinase catalytic subunit beta isoform (Homo sapiens, UniProt P42338); test: Inhibition of PI3K beta
[5] = system: Neutrophil; test: Inhibition of fMLP-stimulated superoxide production in TNF alpha-primed human neutrophils by spectrophotometry; format: functional, cell-based
Outline: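 Human neutrophils were primed with TNFα and stimulated with fMLP, and cellular superoxide production was monitored. Inhibition values are quoted in nM.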

[6] = Clearance in human microsomes assessed per mg of protein at 0.5 uM; format: ADME, Microsome
[7] = system: Hepatocyte; test: Clearance in rat hepatocyte assessed per mg of protein at 2 uM; format: ADME, cell-based, Liver; settings: hepatocytes
[8] = Clearance in rat microsomes assessed per mg of protein at 0.5 uM; format: ADME, Liver, Microsome; settings: for microsomal CLint at 0.5 µM: liver microsomes
[9] = organism: Homo sapiens; test: Selectivity for human PI3K gamma over human PI3K delta
[10] = target: T2, Testis-specific serine/threonine-protein kinase 1 (Homo sapiens) (UniProt Q9BXA7); test: Inhibition of TSSK1 at 10 uM
T2 sequence (whole entry): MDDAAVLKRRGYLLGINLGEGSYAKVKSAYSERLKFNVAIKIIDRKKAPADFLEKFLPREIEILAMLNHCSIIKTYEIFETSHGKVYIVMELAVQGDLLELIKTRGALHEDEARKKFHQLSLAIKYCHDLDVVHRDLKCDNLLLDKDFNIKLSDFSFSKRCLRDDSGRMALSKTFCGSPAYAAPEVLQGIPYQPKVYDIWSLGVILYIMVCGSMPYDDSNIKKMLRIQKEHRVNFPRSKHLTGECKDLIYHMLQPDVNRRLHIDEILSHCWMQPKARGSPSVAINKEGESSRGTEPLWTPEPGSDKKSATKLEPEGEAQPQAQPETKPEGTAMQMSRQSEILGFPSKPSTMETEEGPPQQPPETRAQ

[11] = target: Serine/threonine-protein kinase pim-1 (Homo sapiens) (UniProt P11309); test: Inhibition of PIM1 at 10 uM
[12] = Inhibition of CaMK2 at 10 uM
[13] = Inhibition of CK1 at 10 uM
[14] = target: T3, Serine/threonine-protein kinase mTOR (Homo sapiens, UniProt P42345); test: Inhibition of mTOR at 10 uM
[15] = Cmax in Han-Wistar rat at 3 mg/kg, po; format: ADME, organism-based; design: dose 3 mg/kg, route oral; settings: in vivo
Outline: (§1)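 Male-or-unspecified Han–Wistar rats were given a single oral dose of 3 mg/kg. Plasma Cmax is reported in ng/mL and AUC in ng h/mL.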

[16] = AUC in Han-Wistar rat at 3 mg/kg, po; format: ADME, organism-based; design: dose 3 mg/kg, route oral; settings: plasma; outline: as §1
[17] = system: Rattus norvegicus; test: Inhibition of anti-CD3-induced IL2 release in po dosed Lewis rat blood; format: functional
Outline: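 Acute T-cell activation was induced by anti-CD3 antibody in male Lewis rats. Compound was given orally, and IL2 released into blood was measured. Percent inhibition of IL-2 was plotted against log dose (mg/kg) to derive ED50. Values are mean ± SEM, n = 8.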

[18] = target: T3, Serine/threonine-protein kinase mTOR; test: Inhibition of mTOR
[19] = Oral bioavailability in Han-Wistar rat at 3 mg/kg; format: ADME, organism-based; settings: in vivo
[20] = target: Mitogen-activated protein kinase 14 (Homo sapiens) (UniProt Q16539); test: Inhibition of SAPK2a at 10 uM
[21] = Clearance in Han-Wistar rat at 1 mg/kg, iv; format: ADME, organism-based; design: dose 1 mg/kg, route intravenous; settings: in vivo
Outline: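 Han–Wistar rats were dosed intravenously at 1 mg/kg. Clearance is reported in mL/min/kg.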

Sequence of Phosphatidylinositol 4,5-bisphosphate 3-kinase catalytic subunit beta isoform (P42338 whole entry, canonical isoform): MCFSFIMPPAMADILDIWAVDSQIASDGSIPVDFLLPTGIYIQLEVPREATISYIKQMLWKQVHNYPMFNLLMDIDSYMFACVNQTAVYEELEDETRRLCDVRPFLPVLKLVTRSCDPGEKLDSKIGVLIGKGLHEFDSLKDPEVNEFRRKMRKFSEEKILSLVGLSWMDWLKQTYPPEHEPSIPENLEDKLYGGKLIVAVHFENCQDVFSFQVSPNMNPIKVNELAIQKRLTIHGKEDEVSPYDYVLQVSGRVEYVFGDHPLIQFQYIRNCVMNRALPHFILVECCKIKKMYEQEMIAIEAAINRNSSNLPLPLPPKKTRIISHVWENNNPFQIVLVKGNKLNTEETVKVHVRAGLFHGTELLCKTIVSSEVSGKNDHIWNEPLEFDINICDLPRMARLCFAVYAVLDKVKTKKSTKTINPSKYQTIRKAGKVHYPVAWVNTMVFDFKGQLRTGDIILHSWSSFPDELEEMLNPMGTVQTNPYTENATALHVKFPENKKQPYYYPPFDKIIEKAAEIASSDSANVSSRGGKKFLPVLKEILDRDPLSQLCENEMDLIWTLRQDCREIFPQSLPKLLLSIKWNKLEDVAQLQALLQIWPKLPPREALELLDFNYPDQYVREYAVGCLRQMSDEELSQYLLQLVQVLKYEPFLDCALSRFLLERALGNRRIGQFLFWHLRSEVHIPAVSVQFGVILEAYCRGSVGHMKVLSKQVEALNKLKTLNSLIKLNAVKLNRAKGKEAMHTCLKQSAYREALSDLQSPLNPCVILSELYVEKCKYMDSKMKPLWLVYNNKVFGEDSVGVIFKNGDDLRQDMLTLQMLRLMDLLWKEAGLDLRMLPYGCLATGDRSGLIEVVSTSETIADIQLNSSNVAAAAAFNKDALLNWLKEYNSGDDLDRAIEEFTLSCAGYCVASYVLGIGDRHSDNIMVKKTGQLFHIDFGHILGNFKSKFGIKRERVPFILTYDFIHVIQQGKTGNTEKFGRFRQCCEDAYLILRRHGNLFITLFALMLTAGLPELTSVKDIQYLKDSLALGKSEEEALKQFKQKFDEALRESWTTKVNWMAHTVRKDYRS
Sequence of Phosphatidylinositol 4,5-bisphosphate 3-kinase catalytic subunit alpha isoform (P42336 whole entry, canonical isoform): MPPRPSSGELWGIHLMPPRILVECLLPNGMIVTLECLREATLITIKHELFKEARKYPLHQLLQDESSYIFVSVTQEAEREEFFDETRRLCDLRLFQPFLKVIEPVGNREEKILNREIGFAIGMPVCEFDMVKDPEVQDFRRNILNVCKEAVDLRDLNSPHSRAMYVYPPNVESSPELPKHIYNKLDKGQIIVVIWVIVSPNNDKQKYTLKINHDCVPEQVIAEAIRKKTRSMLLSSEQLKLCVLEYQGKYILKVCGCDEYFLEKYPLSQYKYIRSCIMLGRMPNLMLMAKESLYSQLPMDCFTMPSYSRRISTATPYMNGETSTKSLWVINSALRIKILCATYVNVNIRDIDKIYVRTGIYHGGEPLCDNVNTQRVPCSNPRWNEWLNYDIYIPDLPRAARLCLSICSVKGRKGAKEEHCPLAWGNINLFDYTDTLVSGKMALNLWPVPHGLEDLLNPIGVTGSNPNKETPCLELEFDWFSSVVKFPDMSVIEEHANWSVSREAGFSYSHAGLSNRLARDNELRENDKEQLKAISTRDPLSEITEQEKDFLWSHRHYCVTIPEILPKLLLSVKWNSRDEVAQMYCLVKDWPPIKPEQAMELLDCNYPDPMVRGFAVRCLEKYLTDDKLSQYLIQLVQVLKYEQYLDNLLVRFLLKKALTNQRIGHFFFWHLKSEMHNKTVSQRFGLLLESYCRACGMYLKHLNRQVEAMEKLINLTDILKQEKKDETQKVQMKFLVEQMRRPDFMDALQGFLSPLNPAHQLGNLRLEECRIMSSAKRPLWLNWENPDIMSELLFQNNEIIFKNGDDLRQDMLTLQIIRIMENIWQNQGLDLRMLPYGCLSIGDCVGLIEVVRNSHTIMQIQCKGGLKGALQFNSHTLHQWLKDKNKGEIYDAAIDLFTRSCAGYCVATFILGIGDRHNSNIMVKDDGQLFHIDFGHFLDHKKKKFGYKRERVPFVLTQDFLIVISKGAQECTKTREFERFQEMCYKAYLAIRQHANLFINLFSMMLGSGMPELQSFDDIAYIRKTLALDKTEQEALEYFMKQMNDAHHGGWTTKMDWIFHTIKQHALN
Sequence of Phosphatidylinositol 4,5-bisphosphate 3-kinase catalytic subunit gamma isoform (P48736 whole entry, canonical isoform): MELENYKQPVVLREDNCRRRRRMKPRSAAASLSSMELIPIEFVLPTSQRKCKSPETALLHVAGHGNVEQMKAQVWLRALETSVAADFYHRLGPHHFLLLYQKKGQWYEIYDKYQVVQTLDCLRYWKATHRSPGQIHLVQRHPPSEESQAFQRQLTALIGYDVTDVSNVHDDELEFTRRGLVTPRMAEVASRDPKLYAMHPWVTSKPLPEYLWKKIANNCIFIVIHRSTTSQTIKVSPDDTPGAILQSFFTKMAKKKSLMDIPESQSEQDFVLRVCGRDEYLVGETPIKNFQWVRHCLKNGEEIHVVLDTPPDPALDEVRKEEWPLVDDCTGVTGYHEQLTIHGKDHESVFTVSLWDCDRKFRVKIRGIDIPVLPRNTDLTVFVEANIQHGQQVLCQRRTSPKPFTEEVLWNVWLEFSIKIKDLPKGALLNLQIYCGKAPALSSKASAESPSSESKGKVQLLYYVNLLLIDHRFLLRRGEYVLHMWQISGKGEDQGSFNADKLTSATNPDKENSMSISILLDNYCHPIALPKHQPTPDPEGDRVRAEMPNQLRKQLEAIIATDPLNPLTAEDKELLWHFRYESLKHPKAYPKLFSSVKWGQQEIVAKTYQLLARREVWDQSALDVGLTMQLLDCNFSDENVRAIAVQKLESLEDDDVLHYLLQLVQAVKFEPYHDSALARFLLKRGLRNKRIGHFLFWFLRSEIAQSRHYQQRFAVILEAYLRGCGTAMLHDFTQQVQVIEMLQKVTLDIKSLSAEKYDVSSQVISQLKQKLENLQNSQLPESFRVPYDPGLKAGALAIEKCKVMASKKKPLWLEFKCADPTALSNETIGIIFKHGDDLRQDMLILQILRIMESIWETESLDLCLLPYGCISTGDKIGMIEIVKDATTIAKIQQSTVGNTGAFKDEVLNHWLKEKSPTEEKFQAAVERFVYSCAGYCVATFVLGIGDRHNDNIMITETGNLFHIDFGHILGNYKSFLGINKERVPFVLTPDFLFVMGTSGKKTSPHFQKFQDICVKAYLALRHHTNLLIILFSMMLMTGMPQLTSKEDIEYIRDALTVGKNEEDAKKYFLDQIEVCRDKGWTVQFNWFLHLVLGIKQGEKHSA
Sequence of Serine/threonine-protein kinase pim-1 (Homo sapiens) (P11309 whole entry, looked up): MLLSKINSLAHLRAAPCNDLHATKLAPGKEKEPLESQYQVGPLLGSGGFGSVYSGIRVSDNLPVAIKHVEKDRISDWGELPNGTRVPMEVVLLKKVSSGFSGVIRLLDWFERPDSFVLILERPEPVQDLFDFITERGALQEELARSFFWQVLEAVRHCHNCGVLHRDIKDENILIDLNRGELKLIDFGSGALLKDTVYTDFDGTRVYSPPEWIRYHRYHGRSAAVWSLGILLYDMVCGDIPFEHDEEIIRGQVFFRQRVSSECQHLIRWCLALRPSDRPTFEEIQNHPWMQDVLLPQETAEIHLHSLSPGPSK
Sequence of Mitogen-activated protein kinase 14 (Homo sapiens) (Q16539 whole entry): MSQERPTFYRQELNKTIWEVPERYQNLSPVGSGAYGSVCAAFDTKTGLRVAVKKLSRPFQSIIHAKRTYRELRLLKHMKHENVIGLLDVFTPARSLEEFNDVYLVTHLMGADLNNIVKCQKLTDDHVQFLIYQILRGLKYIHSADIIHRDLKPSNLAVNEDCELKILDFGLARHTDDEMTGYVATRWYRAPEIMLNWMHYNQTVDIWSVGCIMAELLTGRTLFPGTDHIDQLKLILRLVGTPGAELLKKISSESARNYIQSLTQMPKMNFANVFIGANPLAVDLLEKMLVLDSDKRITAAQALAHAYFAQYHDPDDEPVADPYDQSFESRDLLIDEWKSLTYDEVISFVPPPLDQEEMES

IC50 [1]	IC50 [2]	IC50 [3]	IC50 [4]	SMILES	other results
722 nM	5280 nM	2370 nM	450 nM	CC1(C)Cc2nc(N3CCOCC3)sc2C(=O)N1	IC50 [5]: 2960 nM; microsomal CLint at 0.5 µM [6]: 1 µL/min/mg; CL [7]: 1 µL/min/mg
783 nM	357 nM		1240 nM	CC1(C)Cc2nc(N3CCOc4cc(F)ccc43)sc2C(=O)N1	
357 nM	617 nM	1810 nM	964 nM	Cc1ccc2c(c1)N(c1nc3c(s1)C(=O)NC(C)(C)C3)CCO2	
26 nM	73 nM	164 nM	308 nM	Cc1ccc(-c2ccc3c(c2)N(c2nc4c(s2)C(=O)CC(C)(C)C4)CCO3)cn1	microsomal CLint at 0.5 µM [8]: 25 µL/min/mg; microsomal CLint at 0.5 µM [6]: 48 µL/min/mg
614 nM	829 nM	676 nM	511 nM	CC1(C)CC(=O)c2sc(N3CCOc4ccccc43)nc2C1	fold change (FC) [9]: 2; IC50 [5]: 759 nM; microsomal CLint at 0.5 µM [8]: 220 µL/min/mg; microsomal CLint at 0.5 µM [6]: 47 µL/min/mg; CL [7]: 162 µL/min/mg
49 nM	52 nM	294 nM	336 nM	Cn1cc(-c2ccc3c(c2)N(c2nc4c(s2)C(=O)CC(C)(C)C4)CCO3)cn1	IC50 [5]: 44 nM; microsomal CLint at 0.5 µM [8]: 39 µL/min/mg; microsomal CLint at 0.5 µM [6]: 36 µL/min/mg; CL [7]: 8 µL/min/mg
1050 nM	> 20000 nM	> 20000 nM		CC1(C)CC(=O)c2sc(N3CCOc4cc(-c5ccccc5)ccc43)nc2C1	
21 nM	28 nM	116 nM	452 nM	Cc1ccc(-c2ccc3c(c2)N(c2nc4c(s2)C(=O)NC(C)(C)C4)CCO3)cn1	inhibition [10]: > 80%; inhibition [11]: > 80%; inhibition [12]: > 80%; inhibition [13]: > 80%; Activity [14]: inactive; IC50 [5]: 57 nM; microsomal CLint at 0.5 µM [8]: 17 µL/min/mg; microsomal CLint at 0.5 µM [6]: 25 µL/min/mg; CL [7]: 7 µL/min/mg; Cmax [15]: 649 ng/mL; AUC [16]: 2880 ng·h/mL; ED50 [17]: 15 mg/kg; IC50 [18]: > 15000 nM
123 nM	189 nM	791 nM	623 nM	CC1(C)Cc2nc(N3CCOc4ccc(-c5ncccn5)cc43)sc2C(=O)N1	
1630 nM	959 nM		1230 nM	CC1(C)Cc2nc(N3CCOc4ccccc43)sc2C(=O)N1	fold change (FC) [9]: 2
17 nM	77 nM	188 nM	298 nM	CC1(C)CC(=O)c2sc(N3CCOc4ccc(-c5cn[nH]c5)cc43)nc2C1	
11200 nM	16800 nM		11700 nM	CC1(C)Cc2nc(N3CCOc4c(F)cccc43)sc2C(=O)N1	
81 nM	163 nM	736 nM	727 nM	CC1(C)Cc2nc(N3CCOc4ccc(-c5cnc[nH]5)cc43)sc2C(=O)N1	
155 nM	210 nM		834 nM	CC1(C)Cc2nc(N3CCOc4ccc(C5CC5)cc43)sc2C(=O)N1	
366 nM	318 nM		1450 nM	CC(=O)c1ccc2c(c1)N(c1nc3c(s1)C(=O)NC(C)(C)C3)CCO2	
90 nM	145 nM	917 nM	1470 nM	CC1(C)Cc2nc(N3CCOc4ccc(-c5ccn[nH]5)cc43)sc2C(=O)N1	
				Cc1ccc(-c2ccc3c(c2)N(c2nc4c(s2)C(=O)NC(C)(C)C4)CCO3)nn1	Cmax [15]: 185 ng/mL; AUC [16]: 2470 ng·h/mL; bioavailability [19]: 66%

IC50 [1]	IC50 [2]	IC50 [3]	IC50 [4]	SMILES	other results
230 nM	440 nM	1130 nM	1590 nM	COc1ccc2c(c1)OCCN2c1nc2c(s1)C(=O)NC(C)(C)C2	
94 nM	159 nM	825 nM	1050 nM	CC1(C)CC(=O)c2sc(N3CCOc4ccc(-c5ccncc5)cc43)nc2C1	
285 nM	819 nM	2900 nM	3520 nM	Cn1ccnc1-c1ccc2c(c1)N(c1nc3c(s1)C(=O)NC(C)(C)C3)CCO2	
5730 nM	6650 nM	11300 nM	5310 nM	CC1(C)CC(=O)c2sc(N3CCOc4ncccc43)nc2C1	
15300 nM				Cc1cccc2c1OCCN2c1nc2c(s1)C(=O)NC(C)(C)C2	
> 20000 nM				CC1(C)Cc2nc(N3CCOc4cnccc43)sc2C(=O)N1	
20 nM	113 nM	172 nM	376 nM	CC1(C)CC(=O)c2sc(N3CCOc4ccc(-c5cccnc5)cc43)nc2C1	
51 nM	107 nM	636 nM	325 nM	Cc1nc(-c2ccc3c(c2)N(c2nc4c(s2)C(=O)NC(C)(C)C4)CCO3)c[nH]1	
153 nM	321 nM	1110 nM	1620 nM	CC1(C)Cc2nc(N3CCOc4ccc(Br)cc43)sc2C(=O)N1	
249 nM	829 nM	1970 nM	1920 nM	CC1(C)CC(=O)c2sc(N3CCOc4ccc(Br)cc43)nc2C1	
74 nM	258 nM	677 nM	2000 nM	CC1(C)CC(=O)c2sc(N3CCOc4ccc(-c5ccccn5)cc43)nc2C1	
605 nM	531 nM		1620 nM	Cc1ccc2c(c1)OCCN2c1nc2c(s1)C(=O)NC(C)(C)C2	
				CC1(C)CC(=O)c2sc(N3CCOCC3)nc2C1	microsomal CLint at 0.5 µM [8]: 6 µL/min/mg; CL [7]: 7 µL/min/mg
				Cn1cc(-c2ccc3c(c2)N(c2nc4c(s2)C(=O)NC(C)(C)C4)CCO3)cn1	inhibition [11]: > 50%; inhibition [20]: > 50%; clearance [7]: 0 µL/min/mg; Cmax [15]: 1220 ng/mL; AUC [16]: 6160 ng·h/mL; clearance [21]: 7 mL/min/kg; bioavailability [19]: 97%; ED50 [17]: 25 mg/kg
549 nM	3130 nM	2850 nM	5340 nM	CC1(C)CC(=O)c2sc(N3CCOc4cc(Br)ccc43)nc2C1	
7570 nM	> 20000 nM	> 20000 nM	10300 nM	CN(C)Cc1ccc2c(c1)N(c1nc3c(s1)C(=O)NC(C)(C)C3)CCO2	

SMILES	IC50 [1]	IC50 [2]	IC50 [3]	IC50 [4]	other results
CC1(C)Cc2nc(N3CCOc4ccc(-c5ccccc5)cc43)sc2C(=O)N1	50 nM	80 nM		3660 nM	IC50 [5]: 573 nM; microsomal CLint at 0.5 µM [8]: 39 µL/min/mg; microsomal CLint at 0.5 µM [6]: 21 µL/min/mg
CC1(C)CC(=O)c2sc(N3CCOc4ccc(-c5ccccc5)cc43)nc2C1	80 nM	854 nM	2670 nM	7990 nM	IC50 [5]: 267 nM; clearance ([8]; microsomes, 0.5 µM): 15 µL/min/mg; clearance ([6]; 0.5 µM): 18 µL/min/mg
